For 17 molecules, MIC results are on record in ChEMBL document CHEMBL1153792, “Synthesis, characterization and evaluation of antibacterial activity of some thiazolo[3,2-b][1,2,4]triazole incorporating diphenylsulfone moieties” (2009).

In brackets after ≈: the same amount, converted by molar mass.

By MIC is commonly meant the least concentration at which growth counts as inhibited.

Assay type in all cases: functional
Assay [1] has as its system Pseudomonas aeruginosa. Nature of the assay: Antimicrobial activity against Pseudomonas aeruginosa ATCC 9027 after 18 to 24 hrs by liquid broth method. The essentials:
(§1)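 Serial twofold dilution in Mueller–Hinton broth in 96-well format. Compounds were dissolved in DMSO and tested at final levels of 1024, 512, 256, 128, 64, 32, 16, 8, 4 and 2. Inoculum was a 0.5 McFarland suspension. Plates were incubated at 37 °C for 18–24 h. MIC was read by eye as the lowest concentration clearly inhibiting growth.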

The test system of assay [2] is Enterococcus faecalis. Nature of the assay: Antimicrobial activity against Enterococcus faecalis ATCC 19433 after 18 to 24 hrs by liquid broth method. The method, boiled down:
as §1

In assay [3] the test system is Bacillus cereus. Briefly: Antimicrobial activity against Bacillus cereus ATCC 14579 after 18 to 24 hrs by liquid broth method. The essentials: as §1
The test system of assay [4] is Acinetobacter baumannii. Nature of the assay: Antimicrobial activity against Acinetobacter baumannii ATCC 19606 after 18 to 24 hrs by liquid broth method. The method, boiled down: as §1
Assay [5] relates to Staphylococcus aureus. Briefly: Antimicrobial activity against Staphylococcus aureus ATCC 12600 after 18 to 24 hrs by liquid broth method. The method, boiled down:
as §1

For assay [6], the system named is Citrobacter freundii. Nature of the assay: Antimicrobial activity against Citrobacter freundii ATCC 8090 after 18 to 24 hrs by liquid broth method. The method, boiled down: as §1
Assay [7] has as its system Escherichia coli. Nature of the assay: Antimicrobial activity against Escherichia coli ATCC 11775 after 18 to 24 hrs by liquid broth method. The method, boiled down: as §1
For assay [8], the system named is Staphylococcus epidermidis. Nature of the assay: Antimicrobial activity against Staphylococcus epidermidis ATCC 14990 after 18 to 24 hrs by liquid broth method. The method, boiled down: as §1

In the case of `CN(C)[C@@H]1C(O)=C(C(N)=O)C(=O)[C@@]2(O)C(O)=C3C(=O)c4c(O)cccc4[C@@](C)(O)[C@H]3C[C@@H]12` [TETRACYCLINE], the MIC in assay [1] came to 12 µg/mL (≈ 27 µM); in assay [2] it was 32 µg/mL (≈ 72 µM); in assay [3], 0.094 µg/mL (≈ 0.212 µM); in assay [4], 1.5 µg/mL (≈ 3.38 µM); in assay [5] it was 0.19 µg/mL (≈ 0.428 µM); in assay [6] it was 1 µg/mL (≈ 2.25 µM). For the same molecule, the MIC in assay [7] came to 1.5 µg/mL (≈ 3.38 µM); in assay [8], 24 µg/mL (≈ 54 µM).
Take `O=C(CSc1nnc(-c2ccc(S(=O)(=O)c3ccc(Br)cc3)cc2)[nH]1)c1ccc(Br)cc1`: the minimum inhibitory concentration (MIC) in assay [1] was 128 µg/mL (≈ 216 µM); in assay [2] it was 128 µg/mL (≈ 216 µM); in assay [3], 256 µg/mL (≈ 431 µM); in assay [4], 64 µg/mL (≈ 108 µM); in assay [5] it was 128 µg/mL (≈ 216 µM); in assay [6], 128 µg/mL (≈ 216 µM). Also, the MIC in assay [7] and in assay [8] was 64 µg/mL (≈ 108 µM) in each case.
As to `O=S(=O)(c1ccccc1)c1ccc(-c2nnc(S)[nH]2)cc1`, the MIC in assay [1] is greater than 1020 µg/mL; in assay [2], greater than 1020 µg/mL; in assay [3], 1020 µg/mL (≈ 3230 µM); in assay [4] it was 256 µg/mL (≈ 807 µM); in assay [5], 512 µg/mL (≈ 1610 µM); in assay [6], greater than 1020 µg/mL. Further, the figures for the minimum inhibitory concentration (MIC) in assay [7] and in assay [8] were 512 µg/mL (≈ 1610 µM) and greater than 1020 µg/mL, respectively.
Take `O=S(=O)(c1ccc(Cl)cc1)c1ccc(-c2nnc(S)[nH]2)cc1`: the minimal inhibitory concentration (MIC) in assay [1] was 1020 µg/mL (≈ 2910 µM); in assay [2], greater than 1020 µg/mL; in assay [3], 1020 µg/mL (≈ 2910 µM); in assay [4] it was 256 µg/mL (≈ 728 µM); in assay [5], 1020 µg/mL (≈ 2910 µM); in assay [6] it was greater than 1020 µg/mL. In addition, the MIC in assay [7] and in assay [8] was 1020 µg/mL (≈ 2910 µM) throughout.
With `O=C(CSc1nnc(-c2ccc(S(=O)(=O)c3ccc(Cl)cc3)cc2)[nH]1)c1ccc(Br)cc1`, the MIC in assay [1] is 64 µg/mL (≈ 117 µM); in assay [2] it was 256 µg/mL (≈ 466 µM); in assay [3], 64 µg/mL (≈ 117 µM); in assay [4], 64 µg/mL (≈ 117 µM); in assay [5], 64 µg/mL (≈ 117 µM); in assay [6], 128 µg/mL (≈ 233 µM). For the same molecule, the minimum inhibitory concentration (MIC) in assay [7] and in assay [8] was 64 µg/mL (≈ 117 µM) in each case.
Turning to `O=C(CSc1nnc(-c2ccc(S(=O)(=O)c3ccccc3)cc2)[nH]1)c1ccccc1`, the minimal inhibitory concentration (MIC) stood at 128 µg/mL (≈ 294 µM) in assay [1]; 256 µg/mL (≈ 588 µM) in assay [2]; 128 µg/mL (≈ 294 µM) in assay [3]; 64 µg/mL (≈ 147 µM) in assay [4]; 64 µg/mL (≈ 147 µM) in assay [5]; 128 µg/mL (≈ 294 µM) in assay [6]. For the same molecule, the MIC in assay [7] and in assay [8] was 64 µg/mL (≈ 147 µM) each time.
For the molecule `O=S(=O)(c1ccc(Br)cc1)c1ccc(-c2nnc(S)[nH]2)cc1`, the MIC in assay [1] amounted to 128 µg/mL (≈ 323 µM); in assay [2], 256 µg/mL (≈ 646 µM); in assay [3], 64 µg/mL (≈ 161 µM); in assay [4], 64 µg/mL (≈ 161 µM); in assay [5], 64 µg/mL (≈ 161 µM); in assay [6], 128 µg/mL (≈ 323 µM). In addition, the MIC in assay [7] worked out at 64 µg/mL (≈ 161 µM); in assay [8], 256 µg/mL (≈ 646 µM).
Consider `O=S(=O)(c1ccc(Br)cc1)c1ccc(-c2nc3scc(-c4ccccc4)n3n2)cc1`, for which the MIC in assay [1] amounted to 128 µg/mL (≈ 258 µM); in assay [2], 256 µg/mL (≈ 516 µM); in assay [3] it was 256 µg/mL (≈ 516 µM); in assay [4], 64 µg/mL (≈ 129 µM); in assay [5], 128 µg/mL (≈ 258 µM); in assay [6], 128 µg/mL (≈ 258 µM). For the same molecule, the MIC in assay [7] and in assay [8] was 64 µg/mL (≈ 129 µM) in each case.
Regarding `O=S(=O)(c1ccccc1)c1ccc(-c2nc3scc(-c4ccc(Br)cc4)n3n2)cc1`, the MIC in assay [1] was found to be 128 µg/mL (≈ 258 µM); in assay [2], 256 µg/mL (≈ 516 µM); in assay [3], 128 µg/mL (≈ 258 µM); in assay [4], 64 µg/mL (≈ 129 µM); in assay [5] it was 128 µg/mL (≈ 258 µM); in assay [6], 128 µg/mL (≈ 258 µM). Moreover, the MIC in assay [7] and in assay [8] was 64 µg/mL (≈ 129 µM) each time.
For `O=S(=O)(c1ccccc1)c1ccc(-c2nc3scc(-c4ccccc4)n3n2)cc1`, the minimum inhibitory concentration (MIC) came to 128 µg/mL (≈ 307 µM) in assay [1]; 512 µg/mL (≈ 1230 µM) in assay [2]; 512 µg/mL (≈ 1230 µM) in assay [3]; 64 µg/mL (≈ 153 µM) in assay [4]; 128 µg/mL (≈ 307 µM) in assay [5]; 128 µg/mL (≈ 307 µM) in assay [6]. The MIC in assay [7] and in assay [8] was 64 µg/mL (≈ 153 µM) in each case.
Regarding `O=S(=O)(c1ccc(Cl)cc1)c1ccc(-c2nc3scc(-c4ccccc4)n3n2)cc1`, the minimum inhibitory concentration (MIC) in assay [1] is greater than 1020 µg/mL; in assay [2] it was greater than 1020 µg/mL; in assay [3], greater than 1020 µg/mL; in assay [4] it was 512 µg/mL (≈ 1130 µM); in assay [5], greater than 1020 µg/mL; in assay [6], greater than 1020 µg/mL. The minimal inhibitory concentration (MIC) was 1020 µg/mL (≈ 2270 µM) in assay [7] and greater than 1020 µg/mL in assay [8].
Regarding `O=C(CSc1nnc(-c2ccc(S(=O)(=O)c3ccc(Br)cc3)cc2)[nH]1)c1ccccc1`, the MIC in assay [1] was 128 µg/mL (≈ 249 µM); in assay [2], 256 µg/mL (≈ 498 µM); in assay [3] it was 128 µg/mL (≈ 249 µM); in assay [4], 64 µg/mL (≈ 124 µM); in assay [5], 128 µg/mL (≈ 249 µM); in assay [6] it was 128 µg/mL (≈ 249 µM). For the same molecule, the MIC in assay [7] and in assay [8] was 64 µg/mL (≈ 124 µM) each time.
`O=C(CSc1nnc(-c2ccc(S(=O)(=O)c3ccccc3)cc2)[nH]1)c1ccc(Br)cc1`: the MIC in assay [1], in assay [2], in assay [3], in assay [4], in assay [5] and in assay [6] was 512 µg/mL (≈ 995 µM) each time. The minimum inhibitory concentration (MIC) in assay [7] and in assay [8] was 512 µg/mL (≈ 995 µM) throughout.
For the molecule `O=S(=O)(c1ccc(Br)cc1)c1ccc(-c2nc3scc(-c4ccc(Br)cc4)n3n2)cc1`, the MIC came to 128 µg/mL (≈ 222 µM) in assay [1]; 256 µg/mL (≈ 445 µM) in assay [2]; 256 µg/mL (≈ 445 µM) in assay [3]; 64 µg/mL (≈ 111 µM) in assay [4]; 128 µg/mL (≈ 222 µM) in assay [5]; 128 µg/mL (≈ 222 µM) in assay [6]. The MIC in assay [7] and in assay [8] was 64 µg/mL (≈ 111 µM) each time.
Take `O=C(CSc1nnc(-c2ccc(S(=O)(=O)c3ccc(Cl)cc3)cc2)[nH]1)c1ccccc1`: the MIC worked out at 64 µg/mL (≈ 136 µM) in assay [1]; 256 µg/mL (≈ 545 µM) in assay [2]; 64 µg/mL (≈ 136 µM) in assay [3]; 64 µg/mL (≈ 136 µM) in assay [4]; 64 µg/mL (≈ 136 µM) in assay [5]; 128 µg/mL (≈ 272 µM) in assay [6]. Besides, the minimum inhibitory concentration (MIC) in assay [7] and in assay [8] was 64 µg/mL (≈ 136 µM) each time.
For the molecule `O=S(=O)(c1ccc(Cl)cc1)c1ccc(-c2nc3scc(-c4ccc(Br)cc4)n3n2)cc1`, the MIC in assay [1] was greater than 1020 µg/mL; in assay [2] it was greater than 1020 µg/mL; in assay [3], greater than 1020 µg/mL; in assay [4] it was 128 µg/mL (≈ 241 µM); in assay [5], 512 µg/mL (≈ 964 µM); in assay [6], greater than 1020 µg/mL. Moreover, the MIC in assay [7] and in assay [8] was greater than 1020 µg/mL throughout.
On to `CC1(C)S[C@@H]2[C@H](NC(=O)[C@H](N)c3ccccc3)C(=O)N2[C@H]1C(=O)O` [AMPICILLIN], for which the MIC in assay [2] came to 0.5 µg/mL (≈ 1.43 µM); in assay [5] it was 0.5 µg/mL (≈ 1.43 µM); in assay [6] it was 2 µg/mL (≈ 5.72 µM); in assay [8], 0.064 µg/mL (≈ 0.183 µM).
